The nature of series [1]: Binding affinity to 5'-FPu22T-3'-labelled c-myc G-quadruplex DNA (unknown origin) assessed as change in melting temperature by FRET assay. The gist of the method: (§1)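 Fluorescence melting on real-time PCR instrument; 0.4 μM labelled oligonucleotide (FPu22T or duplex-forming F10T), ligand 2.0 μM, in 10 mM Tris-HCl pH 7.4 with 10 or 60 mM KCl; ex 470/em 530 nm at 1 °C steps over 37–99 °C, 30 s equilibration each; ΔTm = Tm(DNA+ligand) − Tm(DNA).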

Series [2] in a line: Binding affinity to 5'-Pu22-3' c-myc G-quadruplex DNA (unknown origin) assessed as induction of parallel c-myc G-quadruplex conformation at 2 equiv after 6 hrs in absence of KCl by CD-spectroscopic analysis. In short, it runs like this:
(§2)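 Pu22 at 3 μM final in 10 mM Tris-HCl buffer with ligand at 2 equiv, with 100 mM KCl or without KCl; heated 95 °C 5 min, slowly cooled, held ≥6 h; CD spectra 230–330 nm, 1 mm quartz cell, 1 nm bandwidth and step, 0.5 s/point, average of two scans.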

Series [3] in a line: Cytotoxicity against mouse primary mesangial cells assessed as reduction in cell viability after 48 hrs by MTT assay. The series is classed as toxicity.
The nature of series [4]: Cytotoxicity against human A549 cells assessed as reduction in cell viability after 48 hrs by MTT assay. It counts as functional, cell-based. As to conditions: A549, 48 h.
A short description of series [5]: Cytotoxicity against human CA46 cells assessed as reduction in cell viability after 48 hrs by MTT assay. It counts as functional, cell-based. As to conditions: CA46, 48 h.
A short description of series [6]: Binding affinity to biotinylated 5'-Pu22-3'-labelled c-myc G-quadruplex DNA (unknown origin) after 240 secs by SPR assay. The gist of the method:
(§3)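 SPR: biotinylated Pu22 and biotinylated duplex folded in 50 mM Tris-HCl pH 7.4, 150 mM KCl, 0.005% Tween20, captured (~1000 RU) on separate flow cells with a blank reference; ligand 0.0625–10 μM in running buffer, 240 s association then 240 s dissociation at 25 °C; equilibrium KD derived.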

Series [7] in a line: Binding affinity to 5'-Pu22-3' c-myc G-quadruplex DNA (unknown origin) assessed as maintainance of parallel c-myc G-quadruplex conformation at 2 equiv after 6 hrs in presence of KCl by CD-spectroscopic analysis. The gist of the method:
as §2

Series [8] is described as follows: Cytotoxicity against human HeLa cells assessed as reduction in cell viability after 48 hrs by MTT assay. The series is classed as functional, cell-based.
Series [9] is described as follows: Binding affinity to F10T duplex DNA (unknown origin) assessed as change in melting temperature by FRET assay. In short, it runs like this:
as §1

Series [10] can be described thus: Binding affinity to 5'-FPu22T-3'-labelled c-myc G-quadruplex DNA (unknown origin) assessed as change in melting temperature at 2 uM in presence ds26 DNA of by FRET assay. The gist of the method: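 FRET melting of 0.4 μM labelled FPu22T with ligand 2.0 μM, alone or with 10-fold (4 μM), 50-fold (20 μM) or 100-fold (40 μM) excess unlabelled duplex ds26 as competitor; Tris-HCl 10 mM pH 7.4 with 10 or 60 mM KCl; ex 470/em 530 nm read every 1 °C from 37–99 °C, 30 s hold; ΔTm = Tm(DNA+ligand) − Tm(DNA).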

The nature of series [11]: Cytotoxicity against human Raji cells assessed as reduction in cell viability after 48 hrs by MTT assay. It counts as functional, cell-based.
The nature of series [12]: Binding affinity to biotinylated double stranded DNA (unknown origin) after 240 secs by SPR assay. In short, it runs like this:
as §3

Series [13] is described as follows: Drug uptake in human HeLa cells at 10 uM after 48 hrs.
Series [14] can be described thus: Selectivity ratio of Kd for double stranded DNA (unknown origin) to Kd for biotinylated 5'-Pu22-3'-labelled c-myc G-quadruplex DNA.

The structures appear in SMILES notation. Activity calls are given as the source filed them. The calls are words filed in the database; no cut-off is given here. Some results are limits rather than exact numbers.

For `CN(C)CCNCCC(=O)Nc1ccc(Nc2nc(-c3ccccc3NC(=O)CCNCCN(C)C)nc3ccccc23)cc1`, the figures for the ΔTm in series [1] and in [9] were 19.4 °C and 0.8 °C, respectively. Further, the outcome in series [2], in series [7] and in series [10] was Active. Further, the IC50 at 48 h in series [3] was over 50 µM. Also, the IC50 is over 50 µM in [4], 28.2 µM in series [5], over 50 µM in series [8] and over 50 µM in series [11]. The same molecule returned a Kd in series [6] of 0.14 µM.

Regarding `O=C(CCN1CCCC1)Nc1ccc(Nc2nc(-c3ccccc3NC(=O)CCN3CCCC3)nc3ccccc23)cc1`, the ΔTm in series [1] is 14.2 °C; in series [9], 0.9 °C. The Kd is over 10 µM in [12] and 0.2 µM in [6]. Moreover, the result in [2], in [7] and in series [10] was Active. Moreover, in series [3], the IC50 at 48 h worked out at 23.3 µM. Also, the IC50 in [4] was 26.6 µM; in series [5], 7.2 µM; in series [8] it was 7 µM; in [11], 4 µM. Moreover, the Drug uptake entry in series [13] is given as “Active”. The Selectivity ratio in [14] is over 50.

With `O=C(CCN1CCCCC1)Nc1ccc(Nc2nc(-c3ccccc3NC(=O)CCN3CCCCC3)nc3ccccc23)cc1`, the ΔTm in series [1] is 17.9 °C; in series [9], 1.4 °C. The values for the dissociation constant (Kd) in series [12] and in series [6] were over 10 µM and 0.22 µM, respectively. Also, the outcome in [2], in series [7] and in series [10] was Active. In [3], the IC50 at 48 h was determined as 6.3 µM. Besides, the IC50 in [4] was 7.5 µM; in series [5], 4.5 µM; in series [8], 7.4 µM; in [11], 1.3 µM. Further, the Selectivity ratio in [14] is over 45.4.

On to `CCN(CC)CCNCCC(=O)Nc1ccc(Nc2nc(-c3ccccc3NC(=O)CCNCCN(CC)CC)nc3ccccc23)cc1`, for which the ΔTm in [1] turned out to be 18 °C; in series [9] it was 0.6 °C. In addition, the outcome in [2], in [7] and in [10] was Active. For the same molecule, the 50% inhibitory concentration (IC50) at 48 h in [3] was over 50 µM. The IC50 in series [4], in series [5], in [8] and in [11] was over 50 µM throughout. Further, in series [6], the dissociation constant (Kd) came out at 0.21 µM.

Turning to `O=C(CN1CCCC1)Nc1ccc(Nc2nc(-c3ccccc3NC(=O)CN3CCCC3)nc3ccccc23)cc1`, the ΔTm in series [1] is 13.3 °C; in [9], 0.6 °C. The Kd was over 10 µM in series [12] and 0.16 µM in series [6]. Moreover, the result in [2], in [7] and in series [10] was Active. In series [3], the IC50 at 48 h was 16.5 µM. Besides, the IC50 in series [4] turned out to be 18.7 µM; in [5] it was 1.8 µM; in series [8], 2.9 µM; in series [11], 1.9 µM. In addition, the Drug uptake entry in [13] is on record as “Active”. The Selectivity ratio in [14] was over 62.5.

For the molecule `CN1CCN(CCC(=O)Nc2ccc(Nc3nc(-c4ccccc4NC(=O)CCN4CCN(C)CC4)nc4ccccc34)cc2)CC1`, the ΔTm in series [1] was found to be 13.2 °C; in series [9], 0.3 °C. Moreover, the result in [2], in [7] and in series [10] was Active. Also, the IC50 at 48 h in series [3] is over 50 µM. Moreover, the IC50 in [4] was over 50 µM; in [5], 19.5 µM; in [8], 20.1 µM; in series [11] it was 27.8 µM. Further, the Kd in series [6] was found to be 0.4 µM.

For `CCN(CC)CCC(=O)Nc1ccc(Nc2nc(N(CC)CC)nc3ccccc23)cc1`, the ΔTm in series [1] stood at 12.2 °C; in series [9], 0.2 °C. Further, the Kd in series [12] is over 10 µM; in series [6], 1.64 µM. In addition, in series [3], the IC50 at 48 h was 6.4 µM. The IC50 was found to be 6.1 µM in series [4], 10.3 µM in [5], 6.3 µM in [8] and 5.1 µM in [11]. Besides, the Selectivity ratio in series [14] was over 6.1. In addition, in series [10], the outcome was Active.

As for `CCN(CC)CCCCC(=O)Nc1ccc(Nc2nc(-c3ccccc3NC(=O)CCCCN(CC)CC)nc3ccccc23)cc1`, the figures for the ΔTm in series [1] and in series [9] were 13.1 °C and 0.4 °C, respectively. Further, the results for the Kd in [12] and in series [6] were over 10 µM and 0.52 µM, respectively. Also, the IC50 at 48 h in [3] is over 50 µM. The IC50 is over 50 µM in series [4], 5.7 µM in series [5], 12.7 µM in series [8] and 12.6 µM in [11]. In series [14], the Selectivity ratio was over 19.2. For the same molecule, the result in series [10] was Active.

Values taken from ChEMBL document CHEMBL3865800, “Design, synthesis and biological evaluation of 4-anilinoquinazoline derivatives as new c-myc G-quadruplex ligands” (Eur J Med Chem, 2016).
